From ChEMBL document CHEMBL4373727, “Thienopyrimidinone Derivatives That Inhibit Bacterial tRNA (Guanine37-N1)-Methyltransferase (TrmD) by Restructuring the Active Site with a Tyrosine-Flipping Mechanism” (J Med Chem, 2019)
pIC50: −log10 of the molar value. Calls of active or inactive are those of the source. Unless noted, the rule behind the calls is not given here.

Legend:
[1] = system: Mycobacterium tuberculosis; assay: Antibacterial activity against Mycobacterium tuberculosis ATCC 27294 at 100 uM incubated for 7 days; type: functional, organism-based
Erythrocyte = assay: Hemolytic activity in human RBC at 100 uM measured after 1 hr; type: ADME, cell-based
In short: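 Fresh human RBCs were PBS-washed and resuspended to OD600 24, then mixed 1:1 by volume with compound serially diluted in PBS. Incubated 1 h at 37 °C without shaking and centrifuged at 1000g for 15 min. Triton X-100 served as positive control. Run in triplicate.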

Enterococcus faecalis [2] = assay: Antibacterial activity against Enterococcus faecalis ATCC 51299 at 100 uM incubated for 24 hrs; type: functional, organism-based
In short: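 Single-concentration screen in brain heart infusion broth. Log-phase cells at ~5×10^5 cells/mL were grown with 100 μM compound for 24 h at 37 °C. Growth was read as OD600 and expressed as a percentage of untreated wells. DMSO and blank controls were included.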

[3] = biological target: T1, tRNA (guanine-N(1)-)-methyltransferase (Pseudomonas aeruginosa (strain ATCC 15692 / DSM 22644 / CIP 104116 / JCM14847 / LMG 12228 / 1C / PRS 101 / PAO1), UniProt Q9HXQ1); assay: Inhibition of Pseudomonas aeruginosa tRNA (guanine(37)-N1)-methyltransferase (Leu5 to Asp25 residues) expressed in Escherichia coli BL21 (DE3) Rosetta T1R cells assessed as reduction in S-adenosyl-L-homocysteine production preincubated for 15 mins followed by 1.5 uM of tRNALeu(CAG) substrate and SAM addition and measured after 45 mins by MTase-Glo assay
T1 sequence (Q9HXQ1 whole entry): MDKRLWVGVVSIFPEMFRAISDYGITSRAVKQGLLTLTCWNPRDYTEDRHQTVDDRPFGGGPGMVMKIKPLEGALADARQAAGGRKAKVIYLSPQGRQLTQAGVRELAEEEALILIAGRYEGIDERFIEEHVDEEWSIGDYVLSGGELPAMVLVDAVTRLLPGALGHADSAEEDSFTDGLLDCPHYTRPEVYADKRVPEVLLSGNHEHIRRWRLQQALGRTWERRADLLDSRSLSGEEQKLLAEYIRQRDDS
In short: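 MTase-Glo luminescence assay. 8 nM TrmD preincubated 15 min at ambient temperature with serially diluted inhibitor (0–500 μM) in 50 mM Tris-HCl pH 8.0, 80 mM NaCl, 1 mM MgCl2, 0.5 mM DTT, 0.01% Triton X-100. Reaction with 2 μM SAM and tRNALeu(CAG), 45 min at 37 °C. Detection 30 min in the dark, SAH read against a standard curve. IC50 by nonlinear regression. Two independent experiments in duplicate.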

Staphylococcus aureus [4] = assay: Antibacterial activity against methicillin-resistant Staphylococcus aureus ATCC 43300 at 100 uM incubated for 24 hrs; type: functional, organism-based
In short: (§1)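 Single-concentration growth screen: 100 μM test compound with log-phase bacteria at about 5×10^5 cells/mL. Incubation 24 h at 37 °C. Growth read by OD600 and given as percent of untreated control. MRSA was grown in cation-adjusted Mueller–Hinton broth. M. smegmatis was grown in complete Middlebrook 7H9. Ampicillin and kanamycin served as positive controls.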

[5] = system: Mycolicibacterium smegmatis; assay: Antibacterial activity against Mycolicibacterium smegmatis MC2 155 at 100 uM incubated for 24 hrs; type: functional, organism-based; in short: as §1
Streptococcus pneumoniae [6] = assay: Antibacterial activity against Streptococcus pneumoniae ATCC 49619 at 100 uM incubated for 24 hrs; type: functional, organism-based
In short: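 Single 100 μM screen in MH medium with 3% defibrinated sheep blood at 37 °C under 5% CO2, ~5×10^5 cells/mL, 24 h.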

Staphylococcus aureus [7] = assay: Antibacterial activity against methicillin-resistant Staphylococcus aureus ATCC 43300 incubated for 24 hrs by serial broth microdilution method; type: functional
In short: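 Growth read by OD600. MRSA in cation-adjusted Mueller–Hinton broth, M. smegmatis in complete 7H9. MIC50 and MIC90 are 50% and 90% growth inhibition versus drug-free controls. Two independent experiments, each in duplicate.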

Enterococcus faecalis [8] = assay: Antibacterial activity against Enterococcus faecalis ATCC 51299 incubated for 24 hrs by serial broth microdilution method; type: functional, organism-based
In short: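 Broth microdilution in brain heart infusion broth, ~5×10^5 cells/mL log-phase inoculum, serial compound dilutions, 24 h at 37 °C, OD600 read-out. MIC50/MIC90 are the concentrations giving 50%/90% growth inhibition relative to drug-free controls. Two independent experiments in duplicate.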

Escherichia coli = assay: Antibacterial activity against Escherichia coli BW25113 incubated for 24 hrs by serial broth microdilution method; type: functional, organism-based
In short: (§2)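 Log-phase cultures from four colonies grown overnight at 37 °C, inoculated at ~5×10^5 cells/mL in cation-adjusted Mueller–Hinton broth with serially diluted compound. Grown 24 h at 37 °C, then OD600 read. MIC50/MIC90 are the concentrations giving 50%/90% growth inhibition relative to drug-free controls. Two independent experiments in duplicate.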

Pseudomonas aeruginosa = assay: Antibacterial activity against Pseudomonas aeruginosa PA14 incubated for 24 hrs by serial broth microdilution method; type: functional, organism-based; in short: as §2
Streptococcus pneumoniae [9] = assay: Antibacterial activity against Streptococcus pneumoniae ATCC 49619 incubated for 24 hrs by serial broth microdilution method; type: functional
In short: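 Cultured in MH medium plus 3% defibrinated sheep blood at 37 °C, 5% CO2. Log-phase inoculum ~5×10^5 cells/mL was exposed to serial compound dilutions for 24 h. MIC50/MIC90 are relative to drug-free controls. Two independent experiments in duplicate.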

Salmonella enteritidis = assay: Antibacterial activity against Salmonella enteritidis ATCC 13076 incubated for 24 hrs by serial broth microdilution method; type: functional; conditions: Salmonella enterica subsp. enterica serovar Enteritidis; in short: as §2
Acinetobacter baumannii = assay: Antibacterial activity against Acinetobacter baumannii ATCC 17961 incubated for 24 hrs by serial broth microdilution method; type: functional; in short: as §2
Klebsiella pneumoniae = assay: Antibacterial activity against Klebsiella pneumoniae ATCC 13883 incubated for 24 hrs by serial broth microdilution method; type: functional, organism-based; in short: as §2
[10] = biological target: T2, tRNA (guanine-N(1)-)-methyltransferase (Pseudomonas aeruginosa (strain ATCC 15692 / DSM 22644 / CIP 104116 / JCM14847 / LMG 12228 / 1C / PRS 101 / PAO1)) (UniProt Q9HXQ1); assay: Binding affinity to Pseudomonas aeruginosa tRNA (guanine(37)-N1)-methyltransferase (Leu5 to Asp25 residues) expressed in Escherichia coli BL21 (DE3) Rosetta T1R cells assessed as thermal stabilization of protein by measuring change in melting temperature at 0.1 mM by SYPRO orange based thermal shift assay
T2 sequence (whole entry): T1 sequence (Q9HXQ1 whole entry)
In short: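 Thermal shift: 4 μM TrmD with 5× SYPRO Orange and ligand in 50 mM Tris-HCl pH 8, 150 mM NaCl, 1 mM MgCl2, 1 mM DTT, 0.05% Tween-20. Buffer-only control. Heated from 25 to 95 °C in a real-time PCR instrument, and Tm taken as the unfolding midpoint. Ligand levels: SAH 2 mM, inhibitors 0.1 mM.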

| SMILES | Activity [1] | Activity (Erythrocyte) | Activity (Enterococcus faecalis [2]) | pIC50 [3] | Activity (Staphylococcus aureus [4]) | Activity [5] | Activity (Streptococcus pneumoniae [6]) | Activity (Staphylococcus aureus [7]) | Activity (Enterococcus faecalis [8]) | Activity (Escherichia coli) | Activity (Pseudomonas aeruginosa) | Activity (Streptococcus pneumoniae [9]) | Activity (Salmonella enteritidis) | Activity (Acinetobacter baumannii) | Activity (Klebsiella pneumoniae) | ΔTm [10] [°C] |
| --- | --- | --- | --- | --- | --- | --- | --- | --- | --- | --- | --- | --- | --- | --- | --- | --- |
| CCCCCCCCN(Cc1ccccc1)Cc1ccc(CNC(=O)c2csc3nc[nH]c(=O)c23)cc1 | inactive | Non-Toxic | inactive | 4.92 | inactive | inactive | inactive | – | – | – | – | – | – | – | – | – |
| Cl.NCCCCNCc1ccc(CNC(=O)c2csc3nc[nH]c(=O)c23)cc1 | inactive | Non-Toxic | inactive | 7.10 | inactive | inactive | inactive | inactive | inactive | inactive | inactive | inactive | inactive | inactive | inactive | – |
| CCCCCCCCN(CC)Cc1ccc(CNC(=O)c2csc3nc[nH]c(=O)c23)cc1 | inactive | – | inactive | 6.43 | inactive | inactive | inactive | – | – | – | – | – | – | – | – | – |
| Cl.NCCOCCOCCNCc1ccc(CNC(=O)c2csc3nc[nH]c(=O)c23)cc1 | inactive | Non-Toxic | inactive | 6.35 | inactive | inactive | inactive | inactive | inactive | inactive | inactive | inactive | inactive | inactive | inactive | – |
| CCCCCNCc1ccc(CNC(=O)c2csc3nc[nH]c(=O)c23)cc1 | inactive | Non-Toxic | inactive | 7.07 | inactive | inactive | inactive | – | – | – | – | – | – | – | – | – |
| CCN(CC)Cc1ccc(CNC(=O)c2csc3nc[nH]c(=O)c23)cc1 | inactive | Non-Toxic | inactive | 6.14 | inactive | inactive | inactive | – | – | – | – | – | – | – | – | – |
| CCOCCOCCNCc1ccc(CNC(=O)c2csc3nc[nH]c(=O)c23)cc1 | inactive | – | inactive | 6.68 | inactive | inactive | inactive | – | – | – | – | – | – | – | – | – |
| O=C(NCc1ccc(CNCc2ccccc2)cc1)c1csc2nc[nH]c(=O)c12 | inactive | Non-Toxic | inactive | 6.89 | inactive | inactive | inactive | – | – | – | – | – | – | – | – | – |
| Cl.NCCCCCNCc1ccc(CNC(=O)c2csc3nc[nH]c(=O)c23)cc1 | inactive | Non-Toxic | inactive | 6.96 | inactive | inactive | inactive | inactive | inactive | inactive | inactive | inactive | inactive | inactive | inactive | – |
| CCCCCCCCNCc1ccc(CNC(=O)c2csc3ncnc(OCc4ccc(N=[N+]=[N-])cc4)c23)cc1 | – | – | – | 5.74 | – | – | – | – | – | – | – | – | – | – | – | 1 to 2 |
| CCN(Cc1ccccc1)Cc1ccc(CNC(=O)c2csc3nc[nH]c(=O)c23)cc1 | inactive | Non-Toxic | inactive | 5.66 | inactive | inactive | inactive | – | – | – | – | – | – | – | – | – |
| O=C(NCc1ccc(CN2CCOCC2)cc1)c1csc2nc[nH]c(=O)c12 | inactive | Non-Toxic | inactive | 5.52 | inactive | inactive | inactive | – | – | – | – | – | – | – | – | – |
| O=C(NCc1ccc(CN2CCCCC2)cc1)c1csc2nc[nH]c(=O)c12 | inactive | Non-Toxic | inactive | 5.96 | inactive | inactive | inactive | – | – | – | – | – | – | – | – | – |
| O=C(NCc1ccc(CNCCOCCO)cc1)c1csc2nc[nH]c(=O)c12 | inactive | Non-Toxic | inactive | 6.96 | inactive | inactive | inactive | – | – | – | – | – | – | – | – | – |
| CCN(Cc1ccc(CNC(=O)c2csc3nc[nH]c(=O)c23)cc1)C1CCCCC1 | inactive | Non-Toxic | inactive | 6.31 | inactive | inactive | inactive | – | – | – | – | – | – | – | – | – |
| CCCCNCc1ccc(CNC(=O)c2csc3nc[nH]c(=O)c23)cc1 | inactive | Non-Toxic | inactive | 6.82 | inactive | inactive | inactive | – | – | – | – | – | – | – | – | – |
| O=C(NCc1ccc(CNC23CC4CC(CC(C4)C2)C3)cc1)c1csc2nc[nH]c(=O)c12 | inactive | Non-Toxic | inactive | 6.14 | inactive | inactive | inactive | – | – | – | – | – | – | – | – | – |
| CCCCCCN(Cc1ccccc1)Cc1ccc(CNC(=O)c2csc3nc[nH]c(=O)c23)cc1 | inactive | – | inactive | 5.66 | inactive | inactive | inactive | – | – | – | – | – | – | – | – | – |
| O=C(NCc1ccc(CNC2CCCCC2)cc1)c1csc2nc[nH]c(=O)c12 | inactive | Non-Toxic | inactive | 6.10 | inactive | inactive | inactive | – | – | – | – | – | – | – | – | – |
